# Source: ChEMBL document CHEMBL1154874, “6-Substituted 2-(N-trifluoroacetylamino)imidazopyridines induce cell cycle arrest and apoptosis in SK-LU-1 human cancer cell line” (Eur J Med Chem, 2010)
# The source made the active and inactive calls. The calls are words filed in the database; no cut-off is given here.
# What was measured:
# [1] = test system: U-251; test: Cytotoxicity against human U251 cells assessed as cell growth inhibition at 50 uM after 48 hrs by SRB assay; format: functional; settings: U-251, 48 h, read-out: GI
# How it was run: (§1)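 Cells in RPMI-1640/10% FBS/2 mM L-glutamine at 37 °C, 5% CO₂, seeded at 5000 cells/well and treated 24 h later for 48 h. Growth read by SRB (TCA fixation, 0.4% SRB, Tris solubilization, OD 515 nm).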
# [2] = test system: PC-3; test: Cytotoxicity against human PC3 cells assessed as cell growth inhibition at 50 uM after 48 hrs by SRB assay; format: functional; settings: PC-3, 48 h, read-out: GI; how it was run: as §1
# [3] = test system: K562; test: Cytotoxicity against human K562 cells assessed as cell growth inhibition at 50 uM after 48 hrs by SRB assay; format: functional; settings: K562, 48 h, read-out: GI; how it was run: as §1
# [4] = test system: HCT-15; test: Cytotoxicity against human HCT15 cells assessed as cell growth inhibition at 50 uM after 48 hrs by SRB assay; format: functional; settings: HCT-15, 48 h, read-out: GI; how it was run: as §1
# [5] = test system: MCF7; test: Cytotoxicity against human MCF7 cells assessed as cell growth inhibition at 50 uM after 48 hrs by SRB assay; format: functional; settings: MCF7, 48 h, read-out: GI; how it was run: as §1
# [6] = test system: SK-LU-1; test: Cytotoxicity against human SK-LU-1 cells assessed as cell growth inhibition at 50 uM after 48 hrs by SRB assay; format: functional; settings: SK-LU-1, 48 h, read-out: GI; how it was run: as §1
# [7] = test system: U-251; test: Cytotoxicity against human U251 cells after 48 hrs by SRB assay; format: functional, cell-based; settings: U-251, 48 h
# How it was run: (§2)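 Compounds dissolved in DMSO. Cells grown in RPMI-1640 with 10% FBS and 2 mM L-glutamine at 37 °C under 5% CO₂. Seeded from 70% confluent flasks at 5000 cells/well, treated 24 h after seeding for 48 h. Fixed in situ with cold 50% TCA for 1 h at 4 °C, stained with 0.4% SRB, dye solubilized in 10 mM unbuffered Tris base, OD read at 515 nm.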
# [8] = test system: PC-3; test: Cytotoxicity against human PC3 cells after 48 hrs by SRB assay; format: functional, cell-based; settings: PC-3, 48 h; how it was run: as §2
# [9] = test system: K562; test: Cytotoxicity against human K562 cells after 48 hrs by SRB assay; format: functional, cell-based; settings: K562, 48 h; how it was run: as §2
# [10] = test system: HCT-15; test: Cytotoxicity against human HCT15 cells after 48 hrs by SRB assay; format: functional, cell-based; settings: HCT-15, 48 h; how it was run: as §2
# [11] = test system: MCF7; test: Cytotoxicity against human MCF7 cells after 48 hrs by SRB assay; format: functional, cell-based; settings: MCF7, 48 h; how it was run: as §2
# [12] = test system: SK-LU-1; test: Cytotoxicity against human SK-LU-1 cells after 48 hrs by SRB assay; format: functional, cell-based; settings: SK-LU-1, 48 h; how it was run: as §2
# [13] = test system: MCF7; test: Cell cycle arrest in human MCF7 cells assessed as accumulation at G0/G1 phase at 2 times IC50 concentration after 24 hrs using propidium iodide staining by flow cytometry relative to control; format: functional
# How it was run: (§3)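 Log-phase cells seeded in RPMI-1640 + 10% FBS at 1×10⁶ per 10 cm dish, attached 24 h at 37 °C, then exposed to compound (DMSO solvent control) for 24 h. Harvested with PBS-EDTA, washed, fixed in ice-cold 70% ethanol at −20 °C for 24–48 h, stained with propidium iodide and analysed by FACScan flow cytometry. Three independent experiments, mean ± SD; P < 0.05 versus DMSO.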
# [14] = test system: MCF7; test: Cell cycle arrest in human MCF7 cells assessed as accumulation at S phase at 2 times IC50 concentration after 24 hrs using propidium iodide staining by flow cytometry relative to control; format: functional; how it was run: as §3
# [15] = test system: MCF7; test: Cell cycle arrest in human MCF7 cells assessed as accumulation at G2/M phase at 2 times IC50 concentration after 24 hrs using propidium iodide staining by flow cytometry relative to control; format: functional; how it was run: as §3
# [16] = test system: SK-LU-1; test: Cell cycle arrest in human SK-LU-1 cells assessed as accumulation at G0/G1 phase at 2 times IC50 concentration after 24 hrs using propidium iodide staining by flow cytometry relative to control; format: functional; how it was run: as §3
# [17] = test system: SK-LU-1; test: Cell cycle arrest in human SK-LU-1 cells assessed as accumulation at S phase at 2 times IC50 concentration after 24 hrs using propidium iodide staining by flow cytometry relative to control; format: functional; how it was run: as §3
# [18] = test system: SK-LU-1; test: Induction of apoptosis in human SK-LU-1 cells assessed as early apoptotic cells at 2 times IC50 concentration after 48 hrs using annexin V-propidium iodide staining by flow cytometry; format: functional, cell-based
# How it was run: (§4)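 SK-LU-1 cells treated 48 h with compounds at 2×IC50 or with DMSO as control. Labelled with FITC-annexin V and propidium iodide in binding buffer and analysed on a FACScan flow cytometer. Annexin V-only cells were scored as early apoptotic and annexin V/PI double-stained cells as late apoptotic. Values are means of three independent experiments.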
# [19] = test system: SK-LU-1; test: Induction of apoptosis in human SK-LU-1 cells assessed as late apoptotic cells at 2 times IC50 concentration after 48 hrs using annexin V-propidium iodide staining by flow cytometry; format: functional, cell-based; how it was run: as §4
# [20] = test system: SK-LU-1; test: Induction of apoptosis in human SK-LU-1 cells assessed as appearance of phosphatidylserine residues at 2 times IC50 concentration after 48 hrs by flow cytometry; format: functional; how it was run: as §4
# [21] = test system: SK-LU-1; test: Cell cycle arrest in human SK-LU-1 cells assessed as accumulation at G2/M phase at 2 times IC50 concentration after 24 hrs using propidium iodide staining by flow cytometry relative to control; format: functional; how it was run: as §3
Structure (SMILES),inhibition of growth at 50 µM [1] [%],inhibition of growth at 50 µM [2] [%],inhibition of growth at 50 µM [3] [%],inhibition of growth at 50 µM [4] [%],inhibition of growth at 50 µM [5] [%],inhibition of growth at 50 µM [6] [%],IC50 [7] [µM],IC50 [8] [µM],IC50 [9] [µM],IC50 [10] [µM],IC50 [11] [µM],IC50 [12] [µM],Activity [13] [%],Activity [14] [%],Activity [15] [%],Activity [16] [%],Activity [17] [%],also measured
Cc1ccc(F)c(C(=O)c2ccc3nc(NC(=O)C(F)(F)F)cn3c2)c1,61.5,59.2,92.6,91.2,66.3,71.7,51.9,36.3,10.9,10.5,10.7,11.2,74,7.1,13.4,10.4,21.2,Activity [18]: Active; Activity [19]: Active; Activity [20]: 20%
O=C(c1ccc2nc(NC(=O)C(F)(F)F)cn2c1)c1ccc(C(F)(F)F)cc1F,80.1,92.6,90.2,100,97.2,100,52.3,28,56.6,25,24.9,35.1,–,–,–,–,–,–
O=C(Nc1cn2cc(I)ccc2n1)C(F)(F)F,20.8,50.9,33.1,56.3,36.7,25.6,–,–,–,–,–,–,–,–,–,–,–,–
Cn1cnc2c(NCc3ccccc3)nc(NCCO)nc21 [OLOMOUCINE],32,22.7,19.8,28.9,37.6,36.9,81.5,81,89.3,62.5,55.9,68.1,60.6,15,23.2,44.2,19.7,Activity [21]: 31.8%
O=C(c1ccc2nc(NC(=O)C(F)(F)F)cn2c1)c1ncc[nH]1,80.2,58.1,88.3,47.8,60.7,97.5,37.7,52.3,51.5,56.8,42.4,25.1,–,–,–,–,–,–
